In ChEMBL document CHEMBL4431328, “Development of a Single-Chain Peptide Agonist of the Relaxin-3 Receptor Using Hydrocarbon Stapling” (J Med Chem, 2016):
The source made the active and inactive calls. No cut-off for these calls is given here. Where a SMILES comes first, the peptide text is derived from it. Bridges are numbered along the chain shown (N, C = ends). [ ]: non-standard residue; d: D form. S5 = C=CCCC[C@](C)(N)C(=O)O; hCys = N[C@@H](CCS)C(=O)O

How the values were obtained:
[1] = target: T1, Relaxin-3 receptor 1 (Homo sapiens, UniProt Q9NSD7); test: Agonist activity at human RXFP3 receptor expressed in CHOK1 cells cotransfected with beta-galactosidase assessed as inhibition of forskolin-stimulated cAMP by beta-galactosidase reporter gene assay; assay type: functional, cell-based
T1 sequence (Q9NSD7 whole entry): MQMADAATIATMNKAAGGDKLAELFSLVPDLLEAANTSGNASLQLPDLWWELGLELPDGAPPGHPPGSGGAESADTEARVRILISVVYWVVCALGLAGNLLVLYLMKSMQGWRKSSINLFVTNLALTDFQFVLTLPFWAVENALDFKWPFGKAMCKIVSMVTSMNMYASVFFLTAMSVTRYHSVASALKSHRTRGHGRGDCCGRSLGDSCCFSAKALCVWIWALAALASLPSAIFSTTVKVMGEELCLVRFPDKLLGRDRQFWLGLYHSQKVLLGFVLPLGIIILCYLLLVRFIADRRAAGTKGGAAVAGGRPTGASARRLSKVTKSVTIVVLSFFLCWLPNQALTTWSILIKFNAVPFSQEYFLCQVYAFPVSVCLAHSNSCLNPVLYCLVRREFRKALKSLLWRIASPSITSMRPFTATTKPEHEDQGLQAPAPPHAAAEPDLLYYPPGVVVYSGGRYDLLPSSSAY

[2] = target: T1, Relaxin-3 receptor 1; test: Displacement of Eu-H3/15 from human RXFP3 receptor expressed in CHOK1 cells by time-resolved fluorescent whole cell binding assay; assay type: cell-based
[3] = target: T2, Relaxin receptor 1 (Homo sapiens) (UniProt Q9HBX9); test: Agonist activity at RXFP1 receptor (unknown origin) expressed in HEK-293T cells cotransfected with beta-galactosidase assessed as cAMP activation at 10 uM by beta-galactosidase reporter gene assay; assay type: functional, cell-based
T2 sequence (whole entry): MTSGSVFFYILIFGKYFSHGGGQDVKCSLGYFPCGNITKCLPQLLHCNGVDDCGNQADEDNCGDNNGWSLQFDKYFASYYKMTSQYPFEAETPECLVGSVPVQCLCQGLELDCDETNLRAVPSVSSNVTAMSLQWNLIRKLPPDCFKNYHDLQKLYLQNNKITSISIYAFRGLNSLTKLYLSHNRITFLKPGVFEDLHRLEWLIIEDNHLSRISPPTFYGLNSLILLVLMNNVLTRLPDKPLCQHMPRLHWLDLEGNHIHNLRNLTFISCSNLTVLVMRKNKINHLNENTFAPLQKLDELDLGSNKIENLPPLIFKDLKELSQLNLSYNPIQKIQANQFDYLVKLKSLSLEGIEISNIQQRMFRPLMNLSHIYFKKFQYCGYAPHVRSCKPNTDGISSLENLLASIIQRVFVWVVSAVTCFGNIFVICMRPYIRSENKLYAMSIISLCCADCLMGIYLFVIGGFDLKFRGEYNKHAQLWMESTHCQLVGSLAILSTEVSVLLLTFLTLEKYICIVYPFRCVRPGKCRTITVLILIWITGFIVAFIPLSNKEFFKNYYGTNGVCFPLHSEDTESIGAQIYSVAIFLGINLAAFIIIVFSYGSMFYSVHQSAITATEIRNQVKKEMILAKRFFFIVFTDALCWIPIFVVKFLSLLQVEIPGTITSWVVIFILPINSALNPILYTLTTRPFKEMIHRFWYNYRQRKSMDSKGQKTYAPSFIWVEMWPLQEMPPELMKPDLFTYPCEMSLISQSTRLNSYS
How it was run: (§1)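 Tested for RXFP1 activation at concentrations up to 10 µM, alongside the […] as a reference.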

[4] = target: T3, Relaxin-3 receptor 2 (Homo sapiens, UniProt Q8TDU9); test: Agonist activity at human RXFP4 receptor expressed in CHOK1 cells cotransfected with beta-galactosidase assessed as inhibition of forskolin-stimulated cAMP by beta-galactosidase reporter gene assay; assay type: functional, cell-based
T3 sequence (Q8TDU9 whole entry): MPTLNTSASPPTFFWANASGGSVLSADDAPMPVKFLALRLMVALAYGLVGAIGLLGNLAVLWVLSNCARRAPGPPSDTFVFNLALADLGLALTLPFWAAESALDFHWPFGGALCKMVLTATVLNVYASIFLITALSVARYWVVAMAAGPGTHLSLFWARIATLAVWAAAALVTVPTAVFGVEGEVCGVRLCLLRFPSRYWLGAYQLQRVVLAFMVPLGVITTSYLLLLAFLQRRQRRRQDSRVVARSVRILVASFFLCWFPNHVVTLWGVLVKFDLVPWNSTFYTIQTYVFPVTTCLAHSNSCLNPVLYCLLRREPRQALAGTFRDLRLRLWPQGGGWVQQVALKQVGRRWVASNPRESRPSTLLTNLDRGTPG

[5] = target: T2, Relaxin receptor 1 (Homo sapiens); test: Agonist activity at RXFP1 receptor (unknown origin) expressed in HEK-293T cells cotransfected with beta-galactosidase assessed as cAMP activation by beta-galactosidase reporter gene assay; assay type: functional, cell-based; how it was run: as §1
[6] = target: T3, Relaxin-3 receptor 2; test: Displacement of Eu-INSL5 from human RXFP4 receptor expressed in CHOK1 cells by time-resolved fluorescent whole cell binding assay; assay type: cell-based

EC50 [1] [nM]	Ki [2] [nM]	Activity [3]	EC50 [4] [nM]	pEC50 [5]	pKi [6]	Ki [6] [nM]	Structure (SMILES)
> 10000	603	inactive	> 10000	inactive	inactive	–	CC[C@H](C)[C@H](NC(=O)[C@H](Cc1ccccc1)NC(=O)[C@H](CCC(=O)O)NC(=O)[C@H](CCCNC(=N)N)NC(=O)CNC(=O)[C@H](CO)NC(=O)[C@H](CC(C)C)NC(=O)[C@H](CCCNC(=N)N)NC(C)=O)C(=O)N[C@@H](CCCNC(=N)N)C(=O)N[C@@]1(C)CCC/C=C\CCC[C@@](C)(C(=O)N[C@@H](CO)C(=O)NCC(=O)NCC(=O)N[C@@H](CO)C(=O)N[C@@H](CCCNC(=N)N)C(=O)N[C@@H](Cc2c[nH]c3ccccc23)C(=O)O)NC(=O)[C@H](Cc2ccccc2)NC(=O)[C@H]([C@@H](C)CC)NC(=O)[C@H](C(C)C)NC1=O (Ac-RLSGREFIR[S5]VIF[S5]SGGSRW-OH; staple (Z) 10-14)
3.55	–	inactive	123	inactive	–	–	CC[C@H](C)[C@@H]1NC(=O)[C@H](Cc2ccccc2)NC(=O)[C@@](C)(NC(=O)[C@H](CCCNC(=N)N)NC(=O)CNC(=O)[C@H](CO)NC(=O)[C@H](CC(C)C)NC(=O)[C@@H](N)CCCNC(=N)N)CCC/C=C/CCC[C@@](C)(C(=O)N[C@H](C(=O)N[C@H](C(=O)N[C@@H](Cc2ccccc2)C(=O)N[C@H](C(=O)N[C@@H](CO)C(=O)NCC(=O)NCC(=O)N[C@@H](CO)C(=O)N[C@@H](CCCNC(=N)N)C(=O)N[C@@H](Cc2c[nH]c3ccccc23)C(=O)O)[C@@H](C)O)[C@@H](C)CC)C(C)C)NC(=O)[C@H](CCCNC(=N)N)NC1=O (H-RLSGR[S5]FIR[S5]VIFTSGGSRW-OH; staple (E) 6-10)

The next lines start with the compound.

Structure (SMILES)	EC50 [1] [nM]	Ki [2] [nM]	Activity [3]	EC50 [4] [nM]	pEC50 [5]	pKi [6]	Ki [6] [nM]
CC[C@H](C)[C@@H]1NC(=O)[C@H](Cc2ccccc2)NC(=O)[C@@](C)(NC(=O)[C@H](CCCNC(=N)N)NC(=O)CNC(=O)[C@H](CO)NC(=O)[C@H](CC(C)C)NC(=O)[C@H](CCCNC(=N)N)NC(=O)[C@@H](NC(=O)CNC(C)=O)C(C)C)CCC/C=C/CCC[C@@](C)(C(=O)N[C@H](C(=O)N[C@H](C(=O)N[C@@H](Cc2ccccc2)C(=O)N[C@H](C(=O)N[C@@H](CO)C(=O)NCC(=O)NCC(=O)N[C@@H](CO)C(=O)N[C@@H](CCCNC(=N)N)C(=O)N[C@@H](Cc2c[nH]c3ccccc23)C(=O)O)[C@@H](C)O)[C@@H](C)CC)C(C)C)NC(=O)[C@H](CCCNC(=N)N)NC1=O (Ac-GVRLSGR[S5]FIR[S5]VIFTSGGSRW-OH; staple (E) 8-12)	11.7	229	inactive	–	–	–	–
CC[C@H](C)[C@@H]1NC(=O)[C@H](Cc2ccccc2)NC(=O)[C@@H](NC(=O)[C@H](CCCNC(=N)N)NC(=O)CNC(=O)[C@H](CO)NC(C)=O)CCC(=O)NCCCC[C@@H](C(=O)N[C@H](C(=O)N[C@H](C(=O)N[C@@H](Cc2ccccc2)C(=O)N[C@H](C(=O)N[C@@H](CO)C(=O)NCC(=O)NCC(=O)N[C@@H](CO)C(=O)N[C@@H](CCCNC(=N)N)C(=O)N[C@@H](Cc2c[nH]c3ccccc23)C(=O)O)[C@@H](C)O)[C@@H](C)CC)C(C)C)NC(=O)[C@H](CCCNC(=N)N)NC1=O (Ac-SGREFIRKVIFTSGGSRW-OH; lactam 4-8)	> 1000	–	inactive	537	–	–	> 10000
CC[C@H](C)[C@@H]1NC(=O)[C@H](Cc2ccccc2)NC(=O)[C@@H](NC(=O)[C@H](CCCNC(=N)N)NC(=O)CNC(=O)[C@H](CO)NC(C)=O)CCSSCC[C@@H](C(=O)N[C@H](C(=O)N[C@H](C(=O)N[C@@H](Cc2ccccc2)C(=O)N[C@H](C(=O)N[C@@H](CO)C(=O)NCC(=O)NCC(=O)N[C@@H](CO)C(=O)N[C@@H](CCCNC(=N)N)C(=O)N[C@@H](Cc2c[nH]c3ccccc23)C(=O)O)[C@@H](C)O)[C@@H](C)CC)C(C)C)NC(=O)[C@H](CCCNC(=N)N)NC1=O (Ac-SGR[hCys]FIR[hCys]VIFTSGGSRW-OH; disulfide 4-8)	> 10000	2510	inactive	3720	–	–	> 10000
